Laboratory results from ChEMBL document CHEMBL1156178, “Discovery of novel 6,6-heterocycles as transient receptor potential vanilloid (TRPV1) antagonists” (J Med Chem, 2010).
≈ marks a conversion by molar mass, not a printed value. Values belong to the molecule of their own block, whether it stands above or below them. Calls of active or inactive are those of the source. No cut-off for these calls is given here.

How the values were obtained:
[1] = tested on: MDR1; test: Apparent permeability across pig LLC-PK1 cells expressing MDR1; type: ADME, cell-based, Sus scrofa
[2] = Plasma concentration in complete Freund's adjuvant treated Sprague-Dawley rat at 10 mg/kg, po qd for 2 days administered 24 hrs after CFA challenge after 2 hrs last post dose; type: ADME, organism-based; design: dose 10 mg/kg, route oral
[3] = Tmax in rat at 1 mg/kg, iv and 1 mg/kg, po; type: ADME, organism-based; conditions: in vivo
[4] = target: Voltage-gated L-type calcium channel (Rattus norvegicus, UniProt P22002+Q02485+P27732); test: Inhibition of rat L-type calcium channel
[5] = Plasma concentration in complete Freund's adjuvant treated Sprague-Dawley rat at 3 mg/kg, po qd for 2 days administered 24 hrs after CFA challenge after 2 hrs last post dose; type: ADME, organism-based; design: dose 3 mg/kg, route oral
[6] = Ratio of drug level in brain to plasma in rat at 3 mg/kg, po after 1 hr; type: ADME, organism-based; design: dose 3 mg/kg, route oral
[7] = tested on: Rattus norvegicus; test: Induction of hyperthermia in Sprague-Dawley rat at 3 mg/kg, po qd for 4 days; type: organism-based; design: dose 3 mg/kg, route oral; conditions: in vivo, 96 h
[8] = tested on: LLC-PK1; test: Efflux ratio of permeability from […] in MDR1 transfected pig LLC-PK1 cells; type: ADME, cell-based, Sus scrofa
[9] = Inhibition of PKA at 10 uM
[10] = tested on: Rattus norvegicus; test: Liver blood flow in rat at 1 mg/kg, iv and 1 mg/kg, po; type: ADME, organism-based; conditions: in vivo
[11] = target: Transient receptor potential cation channel subfamily V member 1 (Rattus norvegicus, UniProt O35433); test: Inhibition of rat TRPV1 at pH 5 to 5.5
[12] = AUC (0 to 24 hrs) in rat at 10 mg/kg, po; type: ADME, organism-based; design: time < 24 hr, dose 10 mg/kg, route oral; conditions: plasma
[13] = Plasma concentration in complete Freund's adjuvant treated Sprague-Dawley rat at 1 mg/kg, po qd for 3 days administered 24 hrs after CFA challenge after 2 hrs last post dose; type: ADME, organism-based; design: dose 1 mg/kg, route oral
[14] = target: Transient receptor potential cation channel subfamily V member 1 (Homo sapiens, UniProt Q8NER1); test: Antagonist activity at human recombinant TRPV1 expressed in HEK293 cells assessed as inhibition of capsaicin-induced calcium mobilization by FLIPR assay
[15] = Plasma concentration in carrageenan treated rat at 1 mg/kg, po administered 2 hrs after carrageenan challenge measured after 1 hr; type: ADME, organism-based; design: dose 1 mg/kg, route oral
[16] = Metabolic stability in rat liver microsomes assessed as compound remaining at 1 uM after 10 mins by LCMS analysis; type: ADME, Microsome; conditions: read-out: Activity
In short: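 Compound (1 μM) incubated at 37 °C with 0.5 mg/mL male pooled rat liver microsomes; NADPH added to start the reaction. Aliquots were taken at 0 and 10 min and quenched into ice-cold acetonitrile with internal standard, then centrifuged. Parent was monitored as the M+1 ion by ESI-LCMS in selected-ion mode. Percent remaining was taken as the 10 min/0 min signal ratio, corrected by internal-standard recovery.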

[17] = target: hERG (KCNH2) (Homo sapiens, UniProt Q12809); test: Inhibition of human ERG expressed in COS7 cells at 10 uM by electrophysiology assay; type: cell-based, COS-7; conditions: COS7 cells expressing human ERG
[18] = Oral bioavailability in rat at 1 mg/kg; type: ADME, organism-based; conditions: in vivo
[19] = Tmax in rat at 100 mg/kg, po; type: ADME, organism-based; design: dose 100 mg/kg, route oral; conditions: in vivo
[20] = Solubility in 0.1 N HCL after 4 hrs by HPLC/MS analysis; type: physicochemical
[21] = Volume of distribution in rat at 1 mg/kg, iv and 1 mg/kg, po; type: ADME, organism-based; conditions: in vivo
[22] = Plasma concentration in complete Freund's adjuvant treated Sprague-Dawley rat at 1 mg/kg, po qd for 2 days administered 24 hrs after CFA challenge after 2 hrs last post dose; type: ADME, organism-based; design: dose 1 mg/kg, route oral
[23] = Plasma concentration in complete Freund's adjuvant treated Sprague-Dawley rat at 1 mg/kg, po administered 24 hrs after CFA challenge after 2 hrs post dose; type: ADME, organism-based; design: dose 1 mg/kg, route oral
[24] = Equilibrium solubility in at pH 7.4; type: physicochemical; conditions: buffer
[25] = Cmax in rat at 10 mg/kg, po; type: ADME, organism-based; design: dose 10 mg/kg, route oral; conditions: in vivo
[26] = Half life in rat at 1 mg/kg, iv and 1 mg/kg, po; type: ADME, organism-based; conditions: in vivo
[27] = Cmax in rat at 1 mg/kg, po; type: ADME, organism-based; design: dose 1 mg/kg, route oral; conditions: in vivo
[28] = organism: Homo sapiens; test: Fraction unbound in human plasma
[29] = Fraction unbound in rat plasma; type: ADME, cell-free
[30] = Clearance in rat at 1 mg/kg, iv and 1 mg/kg, po; type: ADME, organism-based; conditions: in vivo
[31] = Plasma concentration in complete Freund's adjuvant treated Sprague-Dawley rat at 3 mg/kg, po qd for 3 days administered 24 hrs after CFA challenge after 2 hrs last post dose; type: ADME, organism-based; design: dose 3 mg/kg, route oral
[32] = tested on: Rattus norvegicus; test: Analgesic activity against CFA-induced inflammatory pain in Sprague-Dawley rat assessed as reversal of decrease in weight bearing at 10 mg/kg, po qd for 3 days administered 24 hrs after CFA challenge; type: functional, organism-based; design: dose 10 mg/kg
[33] = Plasma concentration in carrageenan treated rat at 0.3 mg/kg, po administered 2 hrs after carrageenan challenge measured after 1 hr; type: ADME, organism-based; design: dose 0.3 mg/kg, route oral
[34] = target: Mitogen-activated protein kinase 14 (Homo sapiens) (UniProt Q16539); test: Inhibition of p38alpha at 10 uM
[35] = target: Mitogen-activated protein kinase 3 (Homo sapiens, UniProt P27361); test: Inhibition of human ERK1
[36] = tested on: Rattus norvegicus; test: Analgesic activity in po dosed rat assessed as reversal of carrageenan-induced thermal hyperalgesia administered 2 hrs after carrageenan challenge; type: functional, organism-based
[37] = AUC (0 to 24 hrs) in rat at 100 mg/kg, po; type: ADME, organism-based; design: time < 24 hr, dose 100 mg/kg, route oral; conditions: plasma
[38] = target: Epidermal growth factor receptor (Homo sapiens) (UniProt P00533); test: Inhibition of EGFR at 10 uM
[39] = tested on: Rattus norvegicus; test: Analgesic activity in rat assessed as complete reversal of carrageenan-induced thermal hyperalgesia at 3 mg/kg, po administered 2 hrs after carrageenan challenge; type: functional, organism-based; design: dose 3 mg/kg
[40] = Protein binding in rat plasma; type: ADME, cell-free; conditions: read-out: PPB (converted)
[41] = Plasma concentration in complete Freund's adjuvant treated Sprague-Dawley rat at 10 mg/kg, po qd for 3 days administered 24 hrs after CFA challenge after 2 hrs last post dose; type: ADME, organism-based; design: dose 10 mg/kg, route oral
[42] = Plasma concentration in complete Freund's adjuvant treated Sprague-Dawley rat at 10 mg/kg, po administered 24 hrs after CFA challenge after 2 hrs post dose; type: ADME, organism-based; design: dose 10 mg/kg, route oral
[43] = Plasma concentration in carrageenan treated rat at 3 mg/kg, po administered 2 hrs after carrageenan challenge measured after 1 hr; type: ADME, organism-based; design: dose 3 mg/kg, route oral
[44] = Tmax in rat at 10 mg/kg, po; type: ADME, organism-based; design: dose 10 mg/kg, route oral; conditions: in vivo
[45] = AUC (0 to 24 hrs) in rat at 1 mg/kg, po; type: ADME, organism-based; design: time < 24 hr, dose 1 mg/kg, route oral; conditions: plasma
[46] = tested on: Rattus norvegicus; test: Induction of hyperthermia in Sprague-Dawley rat at 3 mg/kg, po after 1 hr; type: organism-based; design: dose 3 mg/kg, route oral; conditions: in vivo
[47] = tested on: Rattus norvegicus; test: Induction of hyperthermia in Sprague-Dawley rat at 3 mg/kg, po after 10 hrs; type: organism-based; design: dose 3 mg/kg, route oral; conditions: in vivo
[48] = target: Protein kinase C alpha type (Homo sapiens) (UniProt P17252); test: Inhibition of PKCalpha at 10 uM
[49] = Cmax in rat at 100 mg/kg, po; type: ADME, organism-based; design: dose 100 mg/kg, route oral; conditions: in vivo
[50] = Plasma concentration in complete Freund's adjuvant treated Sprague-Dawley rat at 3 mg/kg, po administered 24 hrs after CFA challenge after 2 hrs post dose; type: ADME, organism-based; design: dose 3 mg/kg, route oral
[51] = Tmax in rat at 1 mg/kg, po; type: ADME, organism-based; design: dose 1 mg/kg, route oral; conditions: in vivo
[52] = organism: Homo sapiens; test: Protein binding in human plasma; conditions: read-out: PPB (converted)
[53] = target: Insulin receptor (Homo sapiens) (UniProt P06213); test: Inhibition of insulin receptor at 10 uM
[54] = Tmax in rat at […], iv and 10 mg/kg, po; type: ADME, organism-based; conditions: in vivo
[55] = Clearance in rat at […], iv and 10 mg/kg, po; type: ADME, organism-based; conditions: in vivo
[56] = Half life in rat at […], iv and 10 mg/kg, po; type: ADME, organism-based; conditions: in vivo
[57] = Oral bioavailability in rat at 10 mg/kg; type: ADME, organism-based; conditions: in vivo
[58] = Volume of distribution in rat at […], iv and 10 mg/kg, po; type: ADME, organism-based; conditions: in vivo

Transient receptor potential cation channel subfamily V member 1 (Homo sapiens, UniProt Q8NER1), sequence (Q8NER1 whole entry): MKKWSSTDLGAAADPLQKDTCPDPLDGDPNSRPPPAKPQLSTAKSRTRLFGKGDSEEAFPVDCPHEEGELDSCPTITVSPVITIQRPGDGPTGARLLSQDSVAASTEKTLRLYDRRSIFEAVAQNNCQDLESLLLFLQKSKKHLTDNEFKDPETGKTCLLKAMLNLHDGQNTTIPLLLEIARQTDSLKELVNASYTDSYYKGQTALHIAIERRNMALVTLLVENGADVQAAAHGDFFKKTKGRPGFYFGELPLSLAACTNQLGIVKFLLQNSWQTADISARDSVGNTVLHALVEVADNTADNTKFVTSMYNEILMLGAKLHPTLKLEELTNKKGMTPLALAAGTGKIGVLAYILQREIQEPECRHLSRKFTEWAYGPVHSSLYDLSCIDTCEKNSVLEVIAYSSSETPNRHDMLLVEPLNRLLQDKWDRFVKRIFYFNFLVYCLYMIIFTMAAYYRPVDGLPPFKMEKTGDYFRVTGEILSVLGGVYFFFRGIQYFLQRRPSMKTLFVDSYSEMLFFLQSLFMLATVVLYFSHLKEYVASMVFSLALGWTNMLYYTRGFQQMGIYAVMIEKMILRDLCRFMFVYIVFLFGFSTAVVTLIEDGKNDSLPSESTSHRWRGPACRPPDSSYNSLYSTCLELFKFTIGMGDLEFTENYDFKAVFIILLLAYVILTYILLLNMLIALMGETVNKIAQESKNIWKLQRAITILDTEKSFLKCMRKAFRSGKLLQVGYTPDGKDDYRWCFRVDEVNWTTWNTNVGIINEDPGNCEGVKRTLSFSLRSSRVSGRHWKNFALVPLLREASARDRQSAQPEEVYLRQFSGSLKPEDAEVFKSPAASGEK
Mitogen-activated protein kinase 3, sequence (P27361 whole entry): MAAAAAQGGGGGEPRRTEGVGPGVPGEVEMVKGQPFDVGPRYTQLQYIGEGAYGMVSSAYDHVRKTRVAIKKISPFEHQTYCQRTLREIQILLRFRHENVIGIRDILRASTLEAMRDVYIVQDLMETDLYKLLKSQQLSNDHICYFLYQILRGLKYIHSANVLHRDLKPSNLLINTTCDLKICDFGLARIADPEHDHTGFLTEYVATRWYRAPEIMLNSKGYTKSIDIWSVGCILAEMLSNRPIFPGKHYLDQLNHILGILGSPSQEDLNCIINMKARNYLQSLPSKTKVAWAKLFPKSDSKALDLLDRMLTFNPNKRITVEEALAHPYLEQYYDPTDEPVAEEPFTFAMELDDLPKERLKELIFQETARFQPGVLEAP
Mitogen-activated protein kinase 14 (Homo sapiens), sequence (Q16539 whole entry): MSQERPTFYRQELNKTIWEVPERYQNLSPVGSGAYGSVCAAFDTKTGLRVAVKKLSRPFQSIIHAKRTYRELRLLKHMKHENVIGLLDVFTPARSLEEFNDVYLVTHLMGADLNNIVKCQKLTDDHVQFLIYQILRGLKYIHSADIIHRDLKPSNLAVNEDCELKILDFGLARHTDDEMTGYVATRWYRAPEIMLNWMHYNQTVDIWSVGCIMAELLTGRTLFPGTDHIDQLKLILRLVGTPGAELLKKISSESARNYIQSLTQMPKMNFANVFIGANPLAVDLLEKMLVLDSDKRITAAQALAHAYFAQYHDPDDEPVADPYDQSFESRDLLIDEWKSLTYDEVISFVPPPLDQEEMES
Epidermal growth factor receptor (Homo sapiens), sequence (P00533 whole entry): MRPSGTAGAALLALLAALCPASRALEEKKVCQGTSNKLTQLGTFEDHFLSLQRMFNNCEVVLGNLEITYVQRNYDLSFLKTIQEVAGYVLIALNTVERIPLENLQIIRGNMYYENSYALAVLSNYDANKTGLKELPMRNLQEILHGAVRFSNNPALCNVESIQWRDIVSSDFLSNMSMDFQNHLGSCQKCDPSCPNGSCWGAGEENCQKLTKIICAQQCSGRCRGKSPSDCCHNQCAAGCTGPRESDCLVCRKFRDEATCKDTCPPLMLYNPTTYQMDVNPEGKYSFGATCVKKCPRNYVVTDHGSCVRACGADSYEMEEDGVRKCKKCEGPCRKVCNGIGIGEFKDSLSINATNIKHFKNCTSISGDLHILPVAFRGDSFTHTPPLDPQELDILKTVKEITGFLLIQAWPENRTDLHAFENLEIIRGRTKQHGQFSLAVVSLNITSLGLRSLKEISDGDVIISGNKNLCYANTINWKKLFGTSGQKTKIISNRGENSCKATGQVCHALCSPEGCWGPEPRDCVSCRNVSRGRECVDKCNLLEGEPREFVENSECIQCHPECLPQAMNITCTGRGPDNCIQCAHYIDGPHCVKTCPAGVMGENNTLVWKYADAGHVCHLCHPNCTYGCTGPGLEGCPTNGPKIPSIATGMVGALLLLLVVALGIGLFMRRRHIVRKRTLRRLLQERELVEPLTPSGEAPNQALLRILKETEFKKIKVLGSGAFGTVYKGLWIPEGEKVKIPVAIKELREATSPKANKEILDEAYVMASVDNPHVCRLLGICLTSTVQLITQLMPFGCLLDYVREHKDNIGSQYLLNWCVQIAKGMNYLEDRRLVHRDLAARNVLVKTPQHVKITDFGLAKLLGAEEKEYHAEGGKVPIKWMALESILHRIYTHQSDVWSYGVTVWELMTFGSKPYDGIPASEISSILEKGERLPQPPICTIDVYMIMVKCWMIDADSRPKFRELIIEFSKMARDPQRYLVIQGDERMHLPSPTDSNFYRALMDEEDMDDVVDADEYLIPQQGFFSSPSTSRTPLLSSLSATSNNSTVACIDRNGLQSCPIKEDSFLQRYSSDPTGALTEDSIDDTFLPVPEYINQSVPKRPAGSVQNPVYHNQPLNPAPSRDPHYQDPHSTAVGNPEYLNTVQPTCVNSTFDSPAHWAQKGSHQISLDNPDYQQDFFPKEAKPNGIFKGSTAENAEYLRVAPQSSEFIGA
hERG (KCNH2), sequence (Q12809 whole entry): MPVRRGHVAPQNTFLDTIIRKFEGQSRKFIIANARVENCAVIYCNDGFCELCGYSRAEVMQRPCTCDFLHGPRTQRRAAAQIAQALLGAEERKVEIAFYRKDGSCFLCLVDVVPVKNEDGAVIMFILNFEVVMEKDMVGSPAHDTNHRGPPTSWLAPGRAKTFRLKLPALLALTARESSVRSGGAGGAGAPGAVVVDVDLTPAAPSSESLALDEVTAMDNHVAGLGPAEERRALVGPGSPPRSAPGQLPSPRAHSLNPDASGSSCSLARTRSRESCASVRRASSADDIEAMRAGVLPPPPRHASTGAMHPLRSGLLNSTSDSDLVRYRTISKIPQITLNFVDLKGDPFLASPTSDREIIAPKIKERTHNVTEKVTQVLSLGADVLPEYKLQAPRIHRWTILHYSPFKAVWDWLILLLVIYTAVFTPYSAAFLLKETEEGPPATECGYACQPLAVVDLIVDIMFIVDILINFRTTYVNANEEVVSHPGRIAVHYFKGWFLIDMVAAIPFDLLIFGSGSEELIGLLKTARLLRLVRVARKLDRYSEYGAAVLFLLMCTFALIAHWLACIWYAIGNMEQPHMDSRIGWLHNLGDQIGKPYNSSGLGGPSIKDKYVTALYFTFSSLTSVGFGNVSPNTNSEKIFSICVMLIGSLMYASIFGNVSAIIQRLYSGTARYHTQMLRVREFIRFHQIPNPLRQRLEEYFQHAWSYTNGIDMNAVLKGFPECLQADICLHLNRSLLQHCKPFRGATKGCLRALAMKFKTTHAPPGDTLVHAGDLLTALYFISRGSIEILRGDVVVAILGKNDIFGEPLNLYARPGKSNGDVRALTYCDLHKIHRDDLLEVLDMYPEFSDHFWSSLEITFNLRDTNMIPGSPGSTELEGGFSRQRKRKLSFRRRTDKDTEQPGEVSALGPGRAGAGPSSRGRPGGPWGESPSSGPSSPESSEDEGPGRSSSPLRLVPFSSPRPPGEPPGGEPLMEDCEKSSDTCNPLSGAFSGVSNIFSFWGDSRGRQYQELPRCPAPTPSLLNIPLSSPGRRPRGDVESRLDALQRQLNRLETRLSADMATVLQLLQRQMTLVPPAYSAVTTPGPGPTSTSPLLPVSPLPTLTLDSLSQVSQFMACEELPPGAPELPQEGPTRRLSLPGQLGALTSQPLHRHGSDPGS

Papp [1]: 29.8 ×10⁻⁶ cm/s | concentration at 2 h [2]: 5230 nM | Tmax [3]: 1.1 h | IC50 [4]: 3000 nM | concentration at 2 h [5]: 1330 nM | Kp at 1 h [6]: 0.3 | Ratio [8]: 1.7 | inhibition [9]: inactive | LBF [10]: 45% | IC50 [11]: 3.25 nM | AUC(0-t) at 24 h [12]: 22.6 µM·h | concentration at 2 h [13]: 380 nM | IC50 [14]: 2.2 nM | concentration at 1 h [15]: 300 nM | remaining at 10 min, 1 µM [16]: 100% | bioavailability [18]: 52% | Tmax [19]: 6 h | solubility at 4 h [20]: 40 µg/mL (≈ 91.9 µM) | Vd [21]: 3.9 L/kg | concentration at 2 h [22]: 390 nM | concentration at 2 h [23]: 100 nM | solubility thermodynamic [24]: 2 µg/mL (≈ 4.59 µM) | Cmax [25]: 2870 nM | half-life [26]: 1.4 h | Cmax [27]: 240 nM | fraction unbound [28]: 0.065 | fraction unbound [29]: 0.107 | clearance [30]: 34 mL/min/kg | concentration at 2 h [31]: 930 nM | concentration at 1 h [33]: 60 nM | inhibition [34]: inactive | IC50 [35]: 980 nM | AUC(0-t) at 24 h [37]: 204 µM·h | inhibition [38]: inactive | fraction unbound [40]: 0.107 | concentration at 2 h [41]: 3260 nM | concentration at 2 h [42]: 2300 nM | concentration at 1 h [43]: 1400 nM | Tmax [44]: 3.33 h | AUC(0-t) at 24 h [45]: 0.6 µM·h | inhibition [48]: inactive | Cmax [49]: 12900 nM | concentration at 2 h [50]: 230 nM | Tmax [51]: 1.1 h | fraction unbound [52]: 0.065 | inhibition [53]: inactive
Structure (SMILES): FC(F)(F)c1ccc(Nc2ccnc3nc(-c4ncccc4C(F)(F)F)ccc23)nc1
Activity [7]: Non-toxic | inhibition at 10 µM [17]: 47% | Activity [32]: Active | Activity [36]: Dose-dependent effect | Activity [39]: Active | Activity [46]: Non-toxic | Activity [47]: Non-toxic

Tmax [54]: 4.7 h | remaining at 10 min, 1 µM [16]: 100% | solubility at 4 h [20]: 35 µg/mL | clearance [55]: 22 mL/min/kg | half-life [56]: 4 h | bioavailability [57]: 65% | Vd [58]: 5.5 L/kg
Structure (SMILES): Cl.FC(F)(F)c1ccc(Nc2ncnc3cc(-c4ncccc4C(F)(F)F)ccc23)cn1

IC50 [14]: 1.65 nM | solubility at 4 h [20]: 34 µg/mL (≈ 78.3 µM)
Structure (SMILES): FC(F)(F)c1ccc(Nc2ccnc3cc(-c4ncccc4C(F)(F)F)ccc23)nc1

IC50 [14]: 79 nM | solubility at 4 h [20]: 12 µg/mL (≈ 27.5 µM)
Structure (SMILES): FC(F)(F)c1ccc(Nc2nccc3nc(-c4ncccc4C(F)(F)F)cnc23)nc1
